Like-named read-outs stand apart in the source and are kept apart here.
How the values were obtained:
[1] = Safety assay on normal cells, MTT assay; type: cell-based; details: human, WI-38 cells (normal lung fibroblast cell line)
Summary of the method: (§1)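 MTT viability assay, run on normal WI-38 and WISH cells in parallel with MDA-MB-231 and MCF-7 breast cancer lines to judge selectivity. A series of test compounds and a reference drug were tested.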

MCF-7 = details: read-out: IC50 against MCF-7; cited from earlier work
[2] = Safety assay on normal cells, MTT assay; type: cell-based; details: human, WISH cells (normal amnion cell line)
Summary of the method: as §1

HCT-116 = details: cited from earlier work
MCF-7 cells = type: cell-based, human; details: cancer cells over normal cells
VEGFR-2 = VEGFR-2 (Homo sapiens, UniProt P35968); assay: biochemical
MDA-MB-231 cells [3] = assay: Cell cycle analysis, flow cytometry; type: cell-based, human; details: MDA-MB-231, 4.64 µM 7a, 48 h
Bcl-2 = assay: ELISA for Bcl-2 in MDA-MB-231 cells; type: cell-based, human
MDA-MB-231 cells [4] = assay: Apoptosis analysis, Annexin V-FITC/PI flow cytometry; type: cell-based, human
Summary of the method: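 Annexin V-FITC/PI flow cytometry on MDA-MB-231 cells exposed to test compound. Percentages of viable, early apoptotic, late apoptotic and necrotic cells are compared against an untreated control group of the same cells.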

caspase-3 = assay: ELISA for caspase-3 in MDA-MB-231 cells; type: cell-based, human
Bax = assay: ELISA for Bax in MDA-MB-231 cells; type: cell-based, human; details: MDA-MB-231, 4.64 µM 7a, 72 h
MDA-MB-231 cells [5] = type: cell-based, human; details: cancer cells over normal cells
[6] = MDA-MB-231, 4.64 µM 7a, 72 h, ELISA

Chain of VEGFR-2 (P35968 20-1356): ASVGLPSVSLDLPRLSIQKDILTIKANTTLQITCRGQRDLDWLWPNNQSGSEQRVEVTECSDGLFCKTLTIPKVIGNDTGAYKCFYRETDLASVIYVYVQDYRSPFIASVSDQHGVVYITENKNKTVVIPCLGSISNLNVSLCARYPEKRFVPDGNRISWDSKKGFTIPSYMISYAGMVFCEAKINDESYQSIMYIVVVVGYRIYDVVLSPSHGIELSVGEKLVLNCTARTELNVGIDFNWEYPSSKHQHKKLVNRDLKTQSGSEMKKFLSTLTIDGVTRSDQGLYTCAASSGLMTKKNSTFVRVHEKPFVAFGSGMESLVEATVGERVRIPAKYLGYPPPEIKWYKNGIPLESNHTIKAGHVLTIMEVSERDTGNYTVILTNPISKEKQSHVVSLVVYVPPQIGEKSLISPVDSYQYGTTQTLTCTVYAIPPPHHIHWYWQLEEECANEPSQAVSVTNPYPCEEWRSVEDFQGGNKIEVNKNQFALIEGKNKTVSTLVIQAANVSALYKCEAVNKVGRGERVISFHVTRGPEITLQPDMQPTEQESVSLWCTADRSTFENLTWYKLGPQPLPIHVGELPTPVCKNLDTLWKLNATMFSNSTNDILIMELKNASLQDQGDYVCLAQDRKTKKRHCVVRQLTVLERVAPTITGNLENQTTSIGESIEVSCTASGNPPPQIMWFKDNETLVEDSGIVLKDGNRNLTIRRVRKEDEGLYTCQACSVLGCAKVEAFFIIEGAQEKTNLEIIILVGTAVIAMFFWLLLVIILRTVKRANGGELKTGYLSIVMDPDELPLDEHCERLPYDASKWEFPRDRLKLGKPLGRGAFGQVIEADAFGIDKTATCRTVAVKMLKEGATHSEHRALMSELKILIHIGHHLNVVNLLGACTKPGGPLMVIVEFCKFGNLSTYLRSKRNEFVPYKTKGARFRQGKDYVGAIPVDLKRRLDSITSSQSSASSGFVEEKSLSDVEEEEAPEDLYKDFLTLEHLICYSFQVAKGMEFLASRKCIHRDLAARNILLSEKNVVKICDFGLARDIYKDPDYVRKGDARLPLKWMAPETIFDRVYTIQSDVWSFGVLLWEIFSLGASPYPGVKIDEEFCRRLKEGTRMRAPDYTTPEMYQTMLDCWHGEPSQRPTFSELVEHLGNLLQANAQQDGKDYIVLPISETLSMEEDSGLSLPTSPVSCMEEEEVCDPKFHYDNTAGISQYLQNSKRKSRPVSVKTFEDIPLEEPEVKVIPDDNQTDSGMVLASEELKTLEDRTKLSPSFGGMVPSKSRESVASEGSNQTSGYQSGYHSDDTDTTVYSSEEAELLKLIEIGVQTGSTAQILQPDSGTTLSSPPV

SMILES	IC50 at 24 h [1]	IC50 (MCF-7)	IC50 at 24 h [2]	IC50 (HCT-116; read-out: IC50 against HCT-116)	IC50 (HCT-116; read-out: IC50 against HCT-116 cells)	Selectivity index (SI) for MCF-7 (MCF-7 cells)	IC50 (VEGFR-2)	Cell cycle distribution, G0/G1 (MDA-MB-231 cells [3])	Cell cycle distribution, G2/M (MDA-MB-231 cells [3])	Cell cycle distribution, S (MDA-MB-231 cells [3])	Bcl-2 conc. (Bcl-2; [6])	Bcl-2 FLD (Bcl-2; fold vs control MDA-MB-231 (FLD = 1), downregulated)	viability at 4.64 µM (MDA-MB-231 cells [4]; Homo sapiens, MDA-MB-231, 48 h, read-out: Viable cells)	Early apoptosis (MDA-MB-231 cells [4]; MDA-MB-231, 4.64 µM 7a, 48 h)	Late apoptosis (MDA-MB-231 cells [4]; MDA-MB-231, 4.64 µM 7a, 48 h)	Necrosis (MDA-MB-231 cells [4]; MDA-MB-231, 4.64 µM 7a, 48 h)	Caspase-3 conc. (caspase-3; [6])	Caspase-3 FLD (caspase-3; fold vs control MDA-MB-231 (FLD = 1), upregulated)	Bax conc. (Bax)	Selectivity index (SI) for MDA-MB-231 (MDA-MB-231 cells [5])
CNC(=O)c1cc(Oc2ccc(NC(=O)Nc3ccc(Cl)c(C(F)(F)F)c3)cc2)ccn1 [Sorafenib]	10.6 ± 0.8 µM	6.72 µM	13.4 ± 1.1 µM	9.3 µM	7.28 µM															
CC(=O)c1nn(-c2ccccc2Cl)/c(=N/N=C(\C)c2ccc(NC(=O)c3cccnc3)cc2)s1 [Compound 7a, N-(4-((E)-1-(((Z)-5-Acetyl-3-(2-chlorophenyl)-1,3,4-thiadiazol-2(3H)-ylidene)hydrazono)ethyl)phenyl)nicotinamide]	73.6 ± 3.8 µM		57.7 ± 3.3 µM			8.14	0.095 ± 0.05 µM	33%	8%	59%	1.53	3.68 fold	50%	1.06%	44.01%	4.94%	441.93	8.2 fold	394.72	15.86
